Conditions in all cases: stereoisomer not certain
One assay has as its target T1, OR2B11 (Homo sapiens) (UniProt Q5JQS5).
T1 sequence (whole entry): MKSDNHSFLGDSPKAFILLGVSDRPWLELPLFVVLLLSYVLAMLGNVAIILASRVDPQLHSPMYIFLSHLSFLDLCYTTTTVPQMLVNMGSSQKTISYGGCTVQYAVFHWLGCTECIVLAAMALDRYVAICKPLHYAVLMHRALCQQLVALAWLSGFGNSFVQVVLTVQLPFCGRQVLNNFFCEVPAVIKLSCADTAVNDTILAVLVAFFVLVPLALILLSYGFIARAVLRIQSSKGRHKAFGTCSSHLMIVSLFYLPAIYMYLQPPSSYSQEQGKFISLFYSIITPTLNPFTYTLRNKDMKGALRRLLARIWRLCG
In outline: (§1)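 Each entry records the cell line, G-protein, co-transfected protein and tags used. Methods varied with the source, often transient luciferase assays in mammalian cell lines. A receptor–molecule pair is called responsive (active) if the original authors judged its signal statistically different from baseline and non-responsive (inactive) otherwise.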

Assay [1] deals with T2, OR2BB.
T2 sequence (whole entry): T1 sequence (whole entry) with V198M, T293I, D300G
An outline of the steps:
as §1

The test system of assay [2] is T3, OR2BB.
T3 sequence (whole entry): T1 sequence (whole entry) with V198M
In outline: as §1
This is another data set of the same source.

For a further assay, the system named is T4, OR2C1.
T4 sequence (whole entry): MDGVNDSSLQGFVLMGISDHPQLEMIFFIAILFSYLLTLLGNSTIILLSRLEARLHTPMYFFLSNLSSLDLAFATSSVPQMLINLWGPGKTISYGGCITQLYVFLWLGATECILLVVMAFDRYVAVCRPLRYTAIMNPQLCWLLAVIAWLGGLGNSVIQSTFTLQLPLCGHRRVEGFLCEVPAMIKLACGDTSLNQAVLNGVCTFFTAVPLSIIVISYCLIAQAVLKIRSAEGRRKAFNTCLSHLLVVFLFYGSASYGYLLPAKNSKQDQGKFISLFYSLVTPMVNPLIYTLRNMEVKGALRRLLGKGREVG
An outline of the steps:
as §1

A further assay deals with T5, OR2A7.
T5 sequence (whole entry): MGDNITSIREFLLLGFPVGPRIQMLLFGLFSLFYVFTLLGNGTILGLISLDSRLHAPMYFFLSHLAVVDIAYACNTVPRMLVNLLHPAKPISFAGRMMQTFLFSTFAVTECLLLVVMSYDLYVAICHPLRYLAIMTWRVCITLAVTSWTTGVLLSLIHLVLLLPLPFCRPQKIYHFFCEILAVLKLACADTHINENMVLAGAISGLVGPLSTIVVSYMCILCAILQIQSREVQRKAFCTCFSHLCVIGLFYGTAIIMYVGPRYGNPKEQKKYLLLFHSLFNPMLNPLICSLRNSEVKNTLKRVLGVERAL
An outline of the steps: as §1

For another assay, the target named is T6, OR2AE1 (Homo sapiens) (UniProt Q8NHA4).
T6 sequence (whole entry): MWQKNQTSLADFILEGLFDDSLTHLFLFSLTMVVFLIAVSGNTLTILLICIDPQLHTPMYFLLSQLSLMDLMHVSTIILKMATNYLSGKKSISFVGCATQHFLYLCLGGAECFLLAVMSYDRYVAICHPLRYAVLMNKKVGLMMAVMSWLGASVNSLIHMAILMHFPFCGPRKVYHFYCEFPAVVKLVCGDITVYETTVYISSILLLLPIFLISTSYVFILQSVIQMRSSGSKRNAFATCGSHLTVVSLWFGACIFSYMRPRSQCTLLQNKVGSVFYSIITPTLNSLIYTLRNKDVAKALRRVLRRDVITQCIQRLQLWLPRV
In outline:
as §1

Another assay concerns the target T7, OR2AG1 (Homo sapiens) (UniProt Q9H205).
T7 sequence (whole entry): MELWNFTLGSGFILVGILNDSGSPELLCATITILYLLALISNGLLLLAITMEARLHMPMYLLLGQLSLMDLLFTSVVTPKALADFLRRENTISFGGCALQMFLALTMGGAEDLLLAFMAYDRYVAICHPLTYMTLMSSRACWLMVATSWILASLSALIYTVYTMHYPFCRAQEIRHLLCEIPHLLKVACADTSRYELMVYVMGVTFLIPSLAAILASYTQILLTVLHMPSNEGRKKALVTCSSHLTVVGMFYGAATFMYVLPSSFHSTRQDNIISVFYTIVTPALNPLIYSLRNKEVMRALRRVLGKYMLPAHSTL
An outline of the steps: as §1

The target of a further assay is T8, OR2AG2 (Homo sapiens) (UniProt A6NM03).
T8 sequence (whole entry): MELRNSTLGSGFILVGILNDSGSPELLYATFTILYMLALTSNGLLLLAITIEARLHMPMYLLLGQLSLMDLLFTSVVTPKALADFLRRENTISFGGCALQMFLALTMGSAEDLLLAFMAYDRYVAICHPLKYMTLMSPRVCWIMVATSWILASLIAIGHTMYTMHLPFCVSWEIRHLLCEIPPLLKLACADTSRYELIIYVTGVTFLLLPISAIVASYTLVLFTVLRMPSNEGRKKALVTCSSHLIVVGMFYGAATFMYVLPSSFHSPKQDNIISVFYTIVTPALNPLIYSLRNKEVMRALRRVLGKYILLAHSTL
In outline: as §1

A further assay deals with T9, OR2AK2 (Homo sapiens) (UniProt Q8NG84).
T9 sequence (whole entry): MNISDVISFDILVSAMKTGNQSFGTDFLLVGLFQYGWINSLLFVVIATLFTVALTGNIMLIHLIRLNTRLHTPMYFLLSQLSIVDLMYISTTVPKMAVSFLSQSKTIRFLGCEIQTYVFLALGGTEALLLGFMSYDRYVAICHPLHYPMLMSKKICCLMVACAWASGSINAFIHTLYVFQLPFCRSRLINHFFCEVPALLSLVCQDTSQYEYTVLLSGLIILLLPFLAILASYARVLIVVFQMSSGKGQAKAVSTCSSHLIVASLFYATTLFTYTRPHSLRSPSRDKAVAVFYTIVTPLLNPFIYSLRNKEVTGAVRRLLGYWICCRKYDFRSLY
An outline of the steps:
as §1

The target of another assay is T10, OR2AP1 (Homo sapiens) (UniProt Q8NGE2).
T10 sequence (whole entry): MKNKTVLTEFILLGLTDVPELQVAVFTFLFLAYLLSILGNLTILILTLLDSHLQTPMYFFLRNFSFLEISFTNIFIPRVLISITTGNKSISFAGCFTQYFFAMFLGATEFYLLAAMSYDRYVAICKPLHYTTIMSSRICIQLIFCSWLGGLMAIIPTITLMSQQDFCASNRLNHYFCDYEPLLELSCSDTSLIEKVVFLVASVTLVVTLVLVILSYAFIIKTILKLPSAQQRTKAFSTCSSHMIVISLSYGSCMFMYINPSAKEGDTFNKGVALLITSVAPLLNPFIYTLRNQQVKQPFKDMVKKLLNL
In outline: as §1

The next assay has as its target T11, OR2AT4 (Homo sapiens) (UniProt A6NND4).
T11 sequence (whole entry): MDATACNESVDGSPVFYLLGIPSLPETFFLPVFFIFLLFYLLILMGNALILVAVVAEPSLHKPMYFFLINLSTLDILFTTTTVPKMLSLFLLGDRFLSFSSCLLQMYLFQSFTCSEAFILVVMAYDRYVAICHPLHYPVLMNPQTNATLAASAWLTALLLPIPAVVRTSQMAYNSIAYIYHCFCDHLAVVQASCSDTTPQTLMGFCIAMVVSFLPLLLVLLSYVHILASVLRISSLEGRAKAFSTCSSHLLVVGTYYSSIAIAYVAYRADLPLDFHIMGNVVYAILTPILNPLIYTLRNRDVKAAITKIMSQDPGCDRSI
An outline of the steps:
as §1

The next assay concerns the target T12, OR2B2 (Homo sapiens) (UniProt Q9GZK3).
T12 sequence (whole entry): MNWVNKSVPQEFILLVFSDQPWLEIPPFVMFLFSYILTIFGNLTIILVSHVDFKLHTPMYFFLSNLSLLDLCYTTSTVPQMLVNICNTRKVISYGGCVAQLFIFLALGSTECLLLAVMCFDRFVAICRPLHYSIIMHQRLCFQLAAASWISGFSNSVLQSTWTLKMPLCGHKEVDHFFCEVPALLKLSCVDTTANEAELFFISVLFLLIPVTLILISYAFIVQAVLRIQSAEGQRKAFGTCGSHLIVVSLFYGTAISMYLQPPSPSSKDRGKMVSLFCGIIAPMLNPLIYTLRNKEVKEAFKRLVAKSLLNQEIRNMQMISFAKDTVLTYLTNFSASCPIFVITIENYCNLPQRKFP
An outline of the steps: as §1

The target of a further assay is T13, OR2B3 (Homo sapiens) (UniProt O76000).
T13 sequence (whole entry): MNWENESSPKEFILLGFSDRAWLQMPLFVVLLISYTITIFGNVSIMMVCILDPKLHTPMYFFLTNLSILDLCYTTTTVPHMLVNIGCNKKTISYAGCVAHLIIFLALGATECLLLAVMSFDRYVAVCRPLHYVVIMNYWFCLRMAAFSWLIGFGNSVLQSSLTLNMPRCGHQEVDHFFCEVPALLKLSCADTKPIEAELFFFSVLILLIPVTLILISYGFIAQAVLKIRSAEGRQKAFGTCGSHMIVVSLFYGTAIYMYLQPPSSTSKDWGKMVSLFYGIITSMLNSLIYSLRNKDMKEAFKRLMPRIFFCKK
An outline of the steps: as §1

A further assay deals with T14, OR2B6 (Homo sapiens) (UniProt P58173).
T14 sequence (whole entry): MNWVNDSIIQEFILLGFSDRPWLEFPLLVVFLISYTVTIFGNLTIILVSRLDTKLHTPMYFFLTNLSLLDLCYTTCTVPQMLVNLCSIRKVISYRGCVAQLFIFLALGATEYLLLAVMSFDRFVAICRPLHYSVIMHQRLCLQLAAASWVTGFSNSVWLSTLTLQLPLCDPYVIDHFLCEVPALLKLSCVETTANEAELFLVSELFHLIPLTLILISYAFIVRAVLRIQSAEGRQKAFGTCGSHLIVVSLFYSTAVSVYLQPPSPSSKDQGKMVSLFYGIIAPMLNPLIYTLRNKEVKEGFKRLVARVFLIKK
In outline:
as §1

Assay [3] has as its system T15, OR2BB.
T15 sequence (whole entry): T1 sequence (whole entry) with V198M, G223D
In outline: as §1
The source holds these as a separate data set.

The next assay has as its target T16, OR2C1 (Homo sapiens) (UniProt O95371).
T16 sequence (whole entry): T4 sequence (whole entry) with W149C
In outline:
as §1

Residue numbers refer to the chain shown, from its start.

As to `c1coc(CSSCc2ccco2)c1`, the “odorant receptor agonist call” value with OR2B11 (Homo sapiens), in the assay on OR2BB [1] and in the assay on OR2BB [2] was “active” throughout. For the same molecule, in the assay on OR2C1, the “odorant receptor agonist call” value is “inactive”.
`CC1=C(O)C(=O)OC1C` (stereo not given): the “odorant receptor agonist call” value in the assay on OR2A7, with OR2AE1 (Homo sapiens), with OR2AG1 (Homo sapiens), with OR2AG2 (Homo sapiens), with OR2AK2 (Homo sapiens) and in the assay with OR2AP1 (Homo sapiens) was “inactive” throughout. For the same molecule, the “odorant receptor agonist call” value in the assay with OR2AT4 (Homo sapiens), in the assay with OR2B11 (Homo sapiens), in the assay with OR2B2 (Homo sapiens), in the assay with OR2B3 (Homo sapiens), in the assay with OR2B6 (Homo sapiens) and in the assay on OR2BB [3] was “inactive” each time. Moreover, the “odorant receptor agonist call” value in the assay with OR2BB [2], with OR2C1 (Homo sapiens) and in the assay on OR2C1 was “inactive” each time.
For the molecule `C1CCC(SSC2CCCCC2)CC1`, the “odorant receptor agonist call” value with OR2B11 (Homo sapiens) was “active”.
Consider `COC1CC2CC1C1CC(C=O)CC21` (stereo not given), for which the “odorant receptor agonist call” value with OR2B3 (Homo sapiens) is “inactive”.
As to `CCCC(C)C1OCC(C)(CCC)CO1` (stereo not given), the “odorant receptor agonist call” value with OR2AG1 (Homo sapiens) was “inactive”.
As for `CC1=NC(C)C(C)S1` (stereo not given), the “odorant receptor agonist call” value with OR2A7, with OR2AE1 (Homo sapiens), in the assay with OR2AG1 (Homo sapiens), with OR2AG2 (Homo sapiens), in the assay with OR2AK2 (Homo sapiens) and in the assay with OR2AP1 (Homo sapiens) was “inactive” in each case. Besides, the “odorant receptor agonist call” value in the assay with OR2AT4 (Homo sapiens), with OR2B11 (Homo sapiens), with OR2B2 (Homo sapiens), with OR2B3 (Homo sapiens), with OR2B6 (Homo sapiens) and with OR2BB [3] was “inactive” throughout. The “odorant receptor agonist call” value with OR2BB [2], with OR2C1 (Homo sapiens) and in the assay with OR2C1 was “inactive” in each case.
In the case of `CC(C)C1OC(C)(C)OCC1(C)C` (stereo not given), the “odorant receptor agonist call” value with OR2AG1 (Homo sapiens) is “inactive”.
`CCOC(=O)CC1(C)OCCO1`: in the assay with OR2B3 (Homo sapiens), the “odorant receptor agonist call” value was “inactive”.
The same measure, in the same setting: with `CC(C)(C)C1CCCCC1OCCCCO` (stereo not given) the entry was “inactive”.

For the origin of these results see the M2OR odorant receptor database.
